This note sets out measurements from ChEMBL document CHEMBL4813921, “Optimization of WZ4003 as NUAK inhibitors against human colorectal cancer” (Eur J Med Chem, 2021).

The subject of assay [1] is U2OS. As to the kind of experiment: Induction of cell cycle arrest in human U2OS cells assessed as reduction in accumulation at S phase at 10 uM measured after 48 hrs by PI/RNaseA staining based flow cytometry assay. It counts as functional. In general terms: A flow cytometer gives signals particle by particle.
For assay [2], the system named is U2OS. Kind of assay: Inhibition of colony formation in human U2OS cells measured after 14 days by crystal violet staining based microcopic analysis. The conditions noted are these: dose 0.5-2 µM, time 14.0 day. It is filed as functional, cell-based. A digest of the protocol:
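Clonogenic assay with 14-day exposure to a range of compound concentrations; colonies stained with crystal violet and imaged by microscopy; compared with untreated cells.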

Structures are written as SMILES. The source made the active and inactive calls. The rule behind the calls is not given here.

Take `CCC(=O)Nc1cccc(Oc2nc(Nc3ccc(N4CCN(C)CC4)cc3)ncc2Cl)c1`: the outcome in the assay on U2OS [1] was Active. Also, in the assay with U2OS [2], the inhibition entry was “Dose-Dependent Effect”.
